These results are taken from PubChem BioAssay AID623991 (Broad Institute, 2012).

The test addresses PvdQ acyl-homoserine lactone acylase (Pseudomonas aeruginosa LESB58). The experiment in a line: PvdQ acylase inhibitors, dose response, biochemical, 4-MU laurate fluorescence, dry powder, set 3 (AID 623991). The note with it: Purified PvdQ, 4-MU laurate hydrolysis; for activity change, negative = inhibition: at 19.5 µM (top of the series). The method, boiled down:
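Test system – P. aeruginosa PvdQ acylase · Measured by – fluorescence, excitation 303–367 nm, emission 440–460 nm, reads at 0 and 60 min · Times – 30 min enzyme-compound pre-incubation, then 60 min substrate reaction, room temperature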

The structures appear in SMILES notation. Calls of active or inactive are those of the source.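 The calls were made as follows: active = inhibitors lowering the signal whose fitted half-maximal concentration is at most twice the top valid tested dose; inconclusive = flat curve with partial inhibition, or a poor curve fit; inactive = effect opposite to expected, flat near zero, or too weak.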 Where only a bound is given, the exact number is not on record here.

As for `CN(C)CCCC(C#N)c1ccc(F)cc1` (stereo not given), the AC50 is 589 nM.

On to `N#CC(c1ccc(C(F)(F)F)c(Cl)n1)c1ccccc1OC(F)(F)F` (stereo not given), for which the AC50 was 12200 nM.

As for `CCCCC(C#N)c1ccc(F)cn1` (stereo not given), the “activity change, negative = inhibition” value was “inactive”.

For `COCCC(C#N)c1ccc(Cl)cc1` (stereo not given), the AC50 is 6270 nM.

Consider `N#CC(c1ccc(Cl)cc1)c1cccc(Cl)n1` (stereo not given), for which the AC50 is 36.8 nM.

Turning to `COCCC(C#N)c1ccc(F)cc1` (stereo not given), the AC50 is 1270 nM.

Turning to `N#CC(c1ccc(Cl)cc1)c1ncccc1Cl` (stereo not given), the AC50 was 3.09 nM.

Turning to `N#Cc1cccc(C(C#N)c2ccc(F)cc2)n1` (stereo not given), the AC50 is 200 nM.

Consider `N#CC(c1ccc(Cl)cc1)c1ccccn1` (stereo not given), for which the AC50 is 296 nM.

Turning to `CCCCC(C#N)c1ccc(Cl)cc1` (stereo not given), the AC50 was 1070 nM.

`CCCCC(C#N)c1ccc(F)cc1` (stereo not given): the AC50 was 607 nM.

For `N#CC(c1ccc(Cl)cc1)c1cccc(C(F)(F)F)n1` (stereo not given), the AC50 is 25.4 nM.

Turning to `N#CC(c1cccc(C(F)(F)F)n1)c1ccc(Cl)cc1F` (stereo not given), the AC50 is less than 3 nM.

Take `CCCCC(c1ccc(Cl)cc1)c1nn[nH]n1` (stereo not given): the AC50 was 3190 nM.

Consider `COCCNC(C#N)c1ccc(Cl)cc1` (stereo not given), for which the “activity change, negative = inhibition” value is “inactive”.

For the compound `CN(C)CCCC(C#N)c1ccc(Cl)cc1` (stereo not given), the AC50 is 17900 nM.

In the case of `N#CC(c1ccc(F)cc1)c1cccc(C(F)(F)F)n1` (stereo not given), the AC50 is 4.71 nM.

Regarding `COCCOCCC(C#N)c1ccc(Cl)cc1` (stereo not given), the AC50 is 7770 nM.

On to `CCCCC(C#N)c1ccc(Cl)cn1` (stereo not given), for which the AC50 was 3470 nM.

On to `N#CC(c1ccc(F)cc1)c1cccc(Cl)n1` (stereo not given), for which the AC50 is 119 nM.

In the case of `N#CC(c1cccc(Cl)n1)c1ccc(Cl)cc1F` (stereo not given), the AC50 is 15.6 nM.

As to `COCCOCCC(C#N)c1ccc(F)cc1` (stereo not given), the AC50 was 165 nM.

`N#CC1c2ccc(Cl)cc2CCc2cccnc21` (stereo not given): the concentration at half-maximal activity (AC50) was 11200 nM.

With `CCCCC(C#N)c1ccccn1` (stereo not given), the “activity change, negative = inhibition” value was “inactive”.

In the case of `N#CC(c1ccc(Cl)cc1)N1CCCC1` (stereo not given), the AC50 was 1830 nM.
